ChEMBL document CHEMBL1157835, “Synthesis and evaluation of verticipyrone analogues as mitochondrial complex I inhibitors” (Bioorg Med Chem, 2010)

What was measured:
[1] = Cytotoxicity against human CRL2365 cells by MTT assay; type: functional, cell-based
Outline: (§1)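 MTT growth assay. MCF-7, A-549 and 3LL cells grown in RPMI-1640; CRL-2365 and CRL-2366 grown in DMEM. All media had 10% FBS, penicillin G (100 U/mL) and streptomycin (100 μg/mL).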

[2] = Inhibition of NADH oxidase from beef heart submitochondrial particles by spectrophotometry; design: species or system Bos taurus
Outline: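 Bovine heart inverted SMP, stored in 0.25 M sucrose/10 mM Tris-HCl pH 7.4 at −80 °C, diluted to 0.5 mg/mL and activated with 300 NADH. Assayed at 30 °C in 50 mM Hepes pH 7.5, 5 mM MgCl2, 30 μg protein. SMP pre-equilibrated with inhibitor 5 min, then 50 μM NADH added. Rates from the linear part of the trace at 340 nm. Ethanol ≤2%.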

[3] = Cytotoxicity against mouse 3LL cells by MTT assay; type: functional, cell-based; outline: as §1
MCF-10A = experiment: Cytotoxicity against human MCF10A cells by MTT assay; type: functional, cell-based
Outline: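 MTT growth assay on MCF-10A cells grown in Mammary Epithelial Growth Medium following the supplier protocol.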

[4] = Cytotoxicity against human CRL2366 cells by MTT assay; type: functional, cell-based; outline: as §1
[5] = Inhibition of NADH-ubiquinone oxidoreductase from beef heart submitochondrial particles by spectrophotometry; design: species or system Bos taurus
Outline: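 Bovine heart inverted SMP, activated with 300 NADH, 30 μg protein, 30 °C. 5 min inhibitor pre-equilibration, then 50 μM NADH added. Read at 340 nm. […] IC50 is the final concentration giving 50% inhibition; mean ± SD of three independent experiments.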

[6] = Inhibition of mitochondrial complex 1 in human MCF7 cells assessed as concentration required to obtain half maximal lactate production after 3 hrs by spectrophotometry; type: cell-based; conditions: MCF7, 3 h
Outline: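 MCF-7 cells seeded at 2 × 10^5 per well and grown 24 h to about 50% confluence, then rinsed. Compounds given in Krebs-Ringer buffer for 3 h, with buffer controls. Supernatant lactate measured by ΔOD at 363 nm (ε 9.1 mM−1 cm−1). IC50 is the dose giving 50% of maximal lactate production. Points are the mean ± SD of triplicates; experiments repeated at least three times.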

A549 = experiment: Cytotoxicity against human A549 cells by MTT assay; type: functional, cell-based; outline: as §1
MCF7 = experiment: Cytotoxicity against human MCF7 cells by MTT assay; type: functional, cell-based; outline: as §1

SMILES	IC50 [2]	IC50 [5]	IC50 [1]	IC50 [3]	IC50 (MCF-10A)	IC50 [4]	IC50 [6]	IC50 (A549)	IC50 (MCF7)
CCCCCCCC[C@](C)(O)CCc1oc(=O)c(C)c(O)c1C	10.7 µM	13.3 µM	> 31 µM	> 31 µM	> 31 µM	> 31 µM	16.6 µM	> 31 µM	> 31 µM
CCCCC(O)Cc1oc(OC)c(C)c(=O)c1C (stereo not given)	> 20 µM	> 25 µM	–	–	–	–	> 20 µM	–	–
COc1oc(CC(O)CCCCCCc2ccccc2)c(C)c(=O)c1C (stereo not given)	0.0725 µM	0.257 µM	> 27 µM	17.3 µM	15.1 µM	> 27 µM	0.88 µM	> 27 µM	> 27 µM
COc1oc(CC(O)CCCCCOc2ccccc2)c(C)c(=O)c1C (stereo not given)	0.219 µM	0.595 µM	–	–	–	–	–	–	–
CCCCCCCC[C@@](C)(O)CCc1oc(OC)c(C)c(=O)c1C	0.0459 µM	0.133 µM	3.3 µM	0.39 µM	5.3 µM	2.7 µM	0.3 µM	5.3 µM	3.3 µM
CCCCCCCCCC(O)Cc1oc(OC)c(C)c(=O)c1C (stereo not given)	0.0649 µM	0.231 µM	29.9 µM	22.2 µM	9.9 µM	> 31 µM	0.9 µM	20.7 µM	23.2 µM
CCCCCCCC[C@@](C)(O)CCc1oc(=O)c(C)c(O)c1C	14.7 µM	19 µM	> 31 µM	> 31 µM	> 31 µM	> 31 µM	8.6 µM	> 31 µM	> 31 µM
COc1oc(CC(O)CCCCCOc2ccc(-c3ccccc3)cc2)c(C)c(=O)c1C (stereo not given)	0.0359 µM	0.102 µM	12.4 µM	13.5 µM	9.2 µM	19.5 µM	0.34 µM	17 µM	17.4 µM
CCCCCCCCC(C)(O)CCc1[nH]c(=O)c(C)c(O)c1C (racemic)	4.29 µM	1.25 µM	–	–	–	–	–	–	–
CCCCCCCCC(C)(O)CCc1oc(=O)c(C)c(O)c1C (racemic)	13.6 µM	16.4 µM	> 31 µM	> 31 µM	> 31 µM	> 31 µM	4.9 µM	> 31 µM	> 31 µM
CCCCCC[C@H]1C(=O)O[C@H](C)[C@H](NC(=O)c2cccc(NC=O)c2O)C(=O)O[C@@H](C)[C@@H]1OC(=O)CC(C)C [ANTIMYCIN A]	–	–	–	–	–	–	< 0.15 µM	–	–

Now from value to compound, other results behind:

IC50 [2]	IC50 [5]	SMILES	IC50 [1]	IC50 [3]	IC50 (MCF-10A)	IC50 [4]	IC50 [6]	IC50 (A549)	IC50 (MCF7)
0.0432 µM	0.126 µM	CCCCCCCC[C@](C)(O)CCc1oc(OC)c(C)c(=O)c1C	2.4 µM	0.34 µM	5.6 µM	3.3 µM	0.18 µM	4.1 µM	–
0.0508 µM	0.145 µM	CCCCCCCC[C@@](C)(O)CCc1oc(C)c(C)c(=O)c1C	–	–	–	–	–	–	–
0.0475 µM	0.135 µM	CCCCCCCC[C@](C)(O)CCc1oc(C)c(C)c(=O)c1C	–	–	–	–	–	–	–
0.0526 µM	0.151 µM	CCCCCCCCC(C)(O)CCc1oc(OC)c(C)c(=O)c1C (racemic)	–	–	–	–	0.38 µM	–	–
0.055 µM	0.18 µM	CCCCCCCCC(C)(O)CCc1oc(C)c(C)c(=O)c1C (racemic)	> 31 µM	> 31 µM	> 31 µM	> 31 µM	0.94 µM	> 31 µM	> 31 µM
